Ratio IC50 and IC50 data for 15 compounds are collected here from ChEMBL document CHEMBL3102751, “Cholinesterase inhibitory activity versus aromatic core multiplicity: a facile green synthesis and molecular docking study of novel piperidone embedded thiazolopyrimidines” (Bioorg Med Chem, 2014).

Sequence of Acetylcholinesterase (O42275 whole entry): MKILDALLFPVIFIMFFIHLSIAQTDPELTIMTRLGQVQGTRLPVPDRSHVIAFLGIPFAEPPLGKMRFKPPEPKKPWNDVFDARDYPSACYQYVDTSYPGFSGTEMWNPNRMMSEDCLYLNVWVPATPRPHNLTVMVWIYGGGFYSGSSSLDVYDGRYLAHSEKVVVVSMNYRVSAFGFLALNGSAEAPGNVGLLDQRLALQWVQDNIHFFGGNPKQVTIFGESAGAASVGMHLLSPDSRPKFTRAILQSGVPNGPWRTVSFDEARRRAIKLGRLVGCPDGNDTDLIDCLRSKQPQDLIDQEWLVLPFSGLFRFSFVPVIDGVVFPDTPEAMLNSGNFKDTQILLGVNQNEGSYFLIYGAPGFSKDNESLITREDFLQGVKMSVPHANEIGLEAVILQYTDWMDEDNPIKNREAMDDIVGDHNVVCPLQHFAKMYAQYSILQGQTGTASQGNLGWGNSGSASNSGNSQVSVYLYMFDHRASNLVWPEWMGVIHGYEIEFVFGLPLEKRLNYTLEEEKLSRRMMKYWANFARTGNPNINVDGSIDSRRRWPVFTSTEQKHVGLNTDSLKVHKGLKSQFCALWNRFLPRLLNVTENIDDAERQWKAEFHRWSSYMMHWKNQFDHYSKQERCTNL

Test system in one test: not listed separately
In words: Selectivity ratio of IC50 for Electrophorus electricus acetylcholinesterase to IC50 for equine serum butyrylcholinesterase.
`Clc1ccc(/C=C2\CNCC3=C2N=C2SC=C(c4ccccc4)N2C3c2ccc(Cl)cc2)cc1` (stereo not drawn): the Ratio IC50 is 0.74.

Regarding `Cc1ccc(/C=C2\CNCC3=C2N=C2SC=C(c4ccc(F)cc4)N2C3c2ccc(C)cc2)cc1` (stereo not drawn), the Ratio IC50 came out at 1.32.

On to `Fc1ccc(C2=CSC3=NC4=C(CNC/C4=C\c4ccccc4)C(c4ccccc4)N23)cc1` (stereo not drawn), for which the Ratio IC50 is 2.57.

For `COc1ccccc1/C=C1\CNCC2=C1N=C1SC=C(c3ccc(F)cc3)N1C2c1ccccc1OC` (stereo not drawn), the Ratio IC50 came out at 0.63.

With `Fc1ccc(/C=C2\CNCC3=C2N=C2SC=C(c4ccccc4)N2C3c2ccc(F)cc2)cc1` (stereo not drawn), the Ratio IC50 is 1.02.

In the case of `Cc1ccc(/C=C2\CNCC3=C2N=C2SC=C(c4ccc(Cl)cc4)N2C3c2ccc(C)cc2)cc1` (stereo not drawn), the Ratio IC50 was found to be 0.67.

Consider `Fc1ccc(/C=C2\CNCC3=C2N=C2SC=C(c4ccc(Cl)cc4)N2C3c2ccc(F)cc2)cc1` (stereo not drawn), for which the Ratio IC50 stood at 0.46.

On to `Clc1ccc(C2=CSC3=NC4=C(CNC/C4=C\c4ccccc4)C(c4ccccc4)N23)cc1` (stereo not drawn), for which the Ratio IC50 came to 0.54.

Turning to `Fc1ccc(/C=C2\CNCC3=C2N=C2SC=C(c4ccc(F)cc4)N2C3c2ccc(F)cc2)cc1` (stereo not drawn), the Ratio IC50 came out at 0.83.

Test system in a further test: not listed separately
The test can be described thus: Selectivity ratio of IC50 for equine serum butyrylcholinesterase to IC50 for Electrophorus electricus acetylcholinesterase.
Consider `Clc1ccc(/C=C2\CNCC3=C2N=C2SC=C(c4ccccc4)N2C3c2ccc(Cl)cc2)cc1` (stereo not drawn), for which the Ratio IC50 was determined as 1.35.

For `Cc1ccc(/C=C2\CNCC3=C2N=C2SC=C(c4ccc(F)cc4)N2C3c2ccc(C)cc2)cc1` (stereo not drawn), the Ratio IC50 is 0.76.

On to `Fc1ccc(C2=CSC3=NC4=C(CNC/C4=C\c4ccccc4)C(c4ccccc4)N23)cc1` (stereo not drawn), for which the Ratio IC50 was found to be 0.39.

Turning to `COc1ccccc1/C=C1\CNCC2=C1N=C1SC=C(c3ccc(F)cc3)N1C2c1ccccc1OC` (stereo not drawn), the Ratio IC50 is 1.59.

For the compound `Fc1ccc(/C=C2\CNCC3=C2N=C2SC=C(c4ccccc4)N2C3c2ccc(F)cc2)cc1` (stereo not drawn), the Ratio IC50 stood at 0.98.

Take `Cc1ccc(/C=C2\CNCC3=C2N=C2SC=C(c4ccc(Cl)cc4)N2C3c2ccc(C)cc2)cc1` (stereo not drawn): the Ratio IC50 came to 1.5.

For the compound `Fc1ccc(/C=C2\CNCC3=C2N=C2SC=C(c4ccc(Cl)cc4)N2C3c2ccc(F)cc2)cc1` (stereo not drawn), the Ratio IC50 stood at 2.16.

`Clc1ccc(C2=CSC3=NC4=C(CNC/C4=C\c4ccccc4)C(c4ccccc4)N23)cc1` (stereo not drawn): the Ratio IC50 stood at 1.86.

As to `Fc1ccc(/C=C2\CNCC3=C2N=C2SC=C(c4ccc(F)cc4)N2C3c2ccc(F)cc2)cc1` (stereo not drawn), the Ratio IC50 is 1.2.

In a further test the target is Cholinesterase (Equus caballus, UniProt P81908). The test can be described thus: Inhibition of equine serum butyrylcholinesterase using S-butyrylthiocholine chloride as substrate preincubated for 15 mins followed by substrate addition measured for 30 mins by Ellman's method. The essentials: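 Modified Ellman assay in 0.1 M sodium phosphate buffer, pH 8. Samples were prepared in DMSO, with 1% DMSO in the final mix. Equine serum BChE was incubated with sample for 15 min at 25 °C. 10 mM DTNB stock was then added, followed by 14 mM S-butyrylthiocholine chloride stock. Absorbance at 412 nm was read for 30 min, and % inhibition was calculated relative to control.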
Sequence of Cholinesterase (P81908 whole entry): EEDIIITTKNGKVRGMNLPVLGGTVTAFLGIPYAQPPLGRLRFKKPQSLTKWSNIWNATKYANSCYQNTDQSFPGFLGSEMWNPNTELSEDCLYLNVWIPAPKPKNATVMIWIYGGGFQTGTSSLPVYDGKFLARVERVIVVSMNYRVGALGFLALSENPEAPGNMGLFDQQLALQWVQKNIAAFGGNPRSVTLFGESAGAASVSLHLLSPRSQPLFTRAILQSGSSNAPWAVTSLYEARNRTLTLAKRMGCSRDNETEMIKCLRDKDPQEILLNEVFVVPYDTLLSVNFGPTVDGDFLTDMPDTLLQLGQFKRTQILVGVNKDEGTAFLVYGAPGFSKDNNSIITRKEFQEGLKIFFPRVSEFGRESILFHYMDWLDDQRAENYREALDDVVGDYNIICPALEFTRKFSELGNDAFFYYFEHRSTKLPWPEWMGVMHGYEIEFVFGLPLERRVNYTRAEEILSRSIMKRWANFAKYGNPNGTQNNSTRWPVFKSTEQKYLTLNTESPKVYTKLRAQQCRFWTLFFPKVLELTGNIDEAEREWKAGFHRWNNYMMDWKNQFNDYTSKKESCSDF
`S=C1NC2/C(=C/c3ccccc3)CNCC2C(c2ccccc2)N1` (stereo not drawn): the midpoint of inhibition, the IC50, lay at 3.78 µM.

Compound `Cc1ccc(/C=C2\CNCC3C2NC(=S)NC3c2ccc(C)cc2)cc1` (stereo not drawn) gave a concentration for half-maximal inhibition (IC50) of 6.27 µM.

In the case of `Clc1ccc(/C=C2\CNCC3=C2N=C2SC=C(c4ccccc4)N2C3c2ccc(Cl)cc2)cc1` (stereo not drawn), the IC50 came to 2.18 µM.

Compound `Fc1ccc(/C=C2\CNCC3C2NC(=S)NC3c2ccc(F)cc2)cc1` (stereo not drawn) displayed an IC50 of 28.8 µM.

For the compound `Cc1ccc(/C=C2\CNCC3=C2N=C2SC=C(c4ccc(F)cc4)N2C3c2ccc(C)cc2)cc1` (stereo not drawn), the IC50 was found to be 4.91 µM.

For the compound `Fc1ccc(C2=CSC3=NC4=C(CNC/C4=C\c4ccccc4)C(c4ccccc4)N23)cc1` (stereo not drawn), the IC50 amounted to 7.91 µM.

For `COc1ccccc1/C=C1\CNCC2=C1N=C1SC=C(c3ccc(F)cc3)N1C2c1ccccc1OC` (stereo not drawn), the IC50 was 8.75 µM.

Regarding `Fc1ccc(/C=C2\CNCC3=C2N=C2SC=C(c4ccccc4)N2C3c2ccc(F)cc2)cc1` (stereo not drawn), the IC50 is 3.95 µM.

With `S=C1NC2/C(=C/c3ccc(Cl)cc3)CNCC2C(c2ccc(Cl)cc2)N1` (stereo not drawn), it took 6.26 µM to reach half-maximal inhibition (IC50).

In the case of `Cc1ccc(/C=C2\CNCC3=C2N=C2SC=C(c4ccc(Cl)cc4)N2C3c2ccc(C)cc2)cc1` (stereo not drawn), the half-maximal inhibitory concentration (IC50) was 32.6 µM.

`Fc1ccc(/C=C2\CNCC3=C2N=C2SC=C(c4ccc(Cl)cc4)N2C3c2ccc(F)cc2)cc1` (stereo not drawn) returned a half-maximal inhibitory concentration (IC50) of 22.2 µM.

Compound `S=C1NC2/C(=C/c3ccccc3Cl)CNCC2C(c2ccccc2Cl)N1` (stereo not drawn) had a concentration for half-maximal inhibition (IC50) of 2.91 µM.

Turning to `Clc1ccc(C2=CSC3=NC4=C(CNC/C4=C\c4ccccc4)C(c4ccccc4)N23)cc1` (stereo not drawn), it took 44.3 µM to reach half-maximal inhibition (IC50).

`COc1ccccc1/C=C1\CNCC2C1NC(=S)NC2c1ccccc1OC` (stereo not drawn) gave an IC50 of 1.18 µM.

`Fc1ccc(/C=C2\CNCC3=C2N=C2SC=C(c4ccc(F)cc4)N2C3c2ccc(F)cc2)cc1` (stereo not drawn) had a half-inhibitory concentration (IC50) of 15.8 µM.

Another test has as its target Acetylcholinesterase (Electrophorus electricus, UniProt O42275). The test can be described thus: Inhibition of Electrophorus electricus acetylcholinesterase using acetylthiocholine iodide as substrate preincubated for 15 mins followed by substrate addition measured for 30 mins by Ellman's method. On the technique in general: Ellman's reagent forms a yellow product with free thiols.
Turning to `S=C1NC2/C(=C/c3ccccc3)CNCC2C(c2ccccc2)N1` (stereo not drawn), it took 19.3 µM to reach half-maximal inhibition (IC50).

For the compound `Cc1ccc(/C=C2\CNCC3C2NC(=S)NC3c2ccc(C)cc2)cc1` (stereo not drawn), half-maximal inhibition (IC50) was put at 37.5 µM.

`Clc1ccc(/C=C2\CNCC3=C2N=C2SC=C(c4ccccc4)N2C3c2ccc(Cl)cc2)cc1` (stereo not drawn) yielded an IC50 of 1.62 µM. Compared with the last compound, the IC50 is about 23-fold lower.

Compound `Fc1ccc(/C=C2\CNCC3C2NC(=S)NC3c2ccc(F)cc2)cc1` (stereo not drawn) had an IC50 of 37.2 µM.

The compound `Cc1ccc(/C=C2\CNCC3=C2N=C2SC=C(c4ccc(F)cc4)N2C3c2ccc(C)cc2)cc1` (stereo not drawn) displayed an IC50 of 6.47 µM.

`Fc1ccc(C2=CSC3=NC4=C(CNC/C4=C\c4ccccc4)C(c4ccccc4)N23)cc1` (stereo not drawn) yielded an IC50 of 20.3 µM.

For the compound `COc1ccccc1/C=C1\CNCC2=C1N=C1SC=C(c3ccc(F)cc3)N1C2c1ccccc1OC` (stereo not drawn), the IC50 was determined as 5.5 µM.

`Fc1ccc(/C=C2\CNCC3=C2N=C2SC=C(c4ccccc4)N2C3c2ccc(F)cc2)cc1` (stereo not drawn) came in with an IC50 of 4.04 µM.

`S=C1NC2/C(=C/c3ccc(Cl)cc3)CNCC2C(c2ccc(Cl)cc2)N1` (stereo not drawn) showed an IC50 of 2.25 µM.

With `Cc1ccc(/C=C2\CNCC3=C2N=C2SC=C(c4ccc(Cl)cc4)N2C3c2ccc(C)cc2)cc1` (stereo not drawn), the IC50 was found to be 21.7 µM.

Compound `Fc1ccc(/C=C2\CNCC3=C2N=C2SC=C(c4ccc(Cl)cc4)N2C3c2ccc(F)cc2)cc1` (stereo not drawn) gave an IC50 of 10.3 µM.

`S=C1NC2/C(=C/c3ccccc3Cl)CNCC2C(c2ccccc2Cl)N1` (stereo not drawn) displayed an IC50 of 32.3 µM.

As to `Clc1ccc(C2=CSC3=NC4=C(CNC/C4=C\c4ccccc4)C(c4ccccc4)N23)cc1` (stereo not drawn), 23.9 µM corresponded to half-maximal inhibition (IC50).

Compound `COc1ccccc1/C=C1\CNCC2C1NC(=S)NC2c1ccccc1OC` (stereo not drawn) had an IC50 of 0.8 µM.

On to `Fc1ccc(/C=C2\CNCC3=C2N=C2SC=C(c4ccc(F)cc4)N2C3c2ccc(F)cc2)cc1` (stereo not drawn), for which 13.2 µM corresponded to half-maximal inhibition (IC50).

One may read the IC50 as the concentration needed to halve the response being measured.
